ChEMBL document CHEMBL3244343, “7-(Aminoethyl) ether and thioether of daunomycinone” (1979)

What was measured:
[1] = tested on: P388; assay: Antitumor activity against mouse P388 cells allografted in mouse assessed as increase in survival time at 1 mg/kg, po q4d administered on days 5, 9 and 13 relative to control; assay type: functional
How it was run: (§1)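 P388 leukemia cells were injected ip into mice on day 0, and the tumor was allowed to advance before dosing on days 5, 9 and 13. Read-out is the survival time of treated relative to control mice (T/C, %), with ≥125% required for activity. Each value comes from a single test.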

[2] = tested on: L1210; assay: Inhibition of RNA synthesis in mouse L1210 cells assessed as inhibition of [3H]uridine incorporation; assay type: functional; conditions: read-out: ED50 (the source's name)
How it was run: (§2)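 L1210 leukemia cells in culture. Incorporation of [3H]thymidine (DNA) or [3H]uridine (RNA) was measured, and the dose giving 50% inhibition (ED50) was reported. Follows a previously described procedure, with 1% Me2SO added for some compounds.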

[3] = Binding affinity to DNA (unknown origin) assessed as DNA interaction by measuring change in melting temperature
How it was run: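 Thermal denaturation (melting temperature) shift of DNA in solution, read as ΔTm in °C. Buffer was 0.010 M phosphate, pH 7.0, with 10^-5 M EDTA plus 5% Me2SO to solubilize the compounds. Other steps followed a previously described method.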

[4] = tested on: P388; assay: Antitumor activity against mouse P388 cells allografted in mouse assessed as increase in survival time at 0.78 mg/kg, po qd administered from day 1 to day 9 relative to control; assay type: functional
[5] = tested on: L1210; assay: Inhibition of DNA synthesis in mouse L1210 cells assessed as inhibition of [3H]thymidine incorporation; assay type: functional; conditions: read-out: ED50 (the source's name); how it was run: as §2
[6] = tested on: P388; assay: Antitumor activity against mouse P388 cells allografted in mouse assessed as increase in survival time at 2 mg/kg, po q4d administered on days 5, 9 and 13 relative to control; assay type: functional; how it was run: as §1
[7] = tested on: P388; assay: Antitumor activity against mouse P388 cells allografted in mouse assessed as increase in survival time at 200 mg/kg, po q4d administered on days 5, 9 and 13 relative to control; assay type: functional; how it was run: as §1
[8] = tested on: P388; assay: Antitumor activity against mouse P388 cells allografted in mouse assessed as increase in survival time at 50 mg/kg, po q4d administered on days 5, 9 and 13 relative to control; assay type: functional; how it was run: as §1
[9] = tested on: P388; assay: Antitumor activity against mouse P388 cells allografted in mouse assessed as increase in survival time at 6.25 mg/kg, po qd administered from day 1 to day 9 relative to control; assay type: functional

| SMILES | T/C [1] [%] | EC50 [2] [nM] | ΔTm [3] [°C] | T/C [4] [%] | EC50 [5] [nM] | T/C [6] [%] | T/C [7] [%] | T/C [8] [%] | T/C [9] [%] |
| --- | --- | --- | --- | --- | --- | --- | --- | --- | --- |
| COc1cccc2c1C(=O)c1c(O)c3c(c(O)c1C2=O)C[C@@](O)(C(=O)CO)C[C@@H]3O[C@H]1C[C@H](N)[C@H](O)[C@H](C)O1 [DOXORUBICIN] | 130 | 700 | 13.6 | 197 | 2000 | – | – | – | – |
| COc1cccc2c1C(=O)c1c(O)c3c(c(O)c1C2=O)C[C@@](O)(C(C)=O)C[C@@H]3O[C@H]1C[C@H](N)[C@H](O)[C@H](C)O1.Cl [DAUNORUBICIN HYDROCHLORIDE] | – | 300 | 11.2 | 160 | 400 | 133 | – | – | – |
| COc1cccc2c1C(=O)c1c(O)c3c(c(O)c1C2=O)C[C@@](O)(C(C)=O)C[C@@H]3SCCN.Cl | – | 4000 | 6.3 | – | 6000 | – | 109 | – | – |
| COc1cccc2c1C(=O)c1c(O)c3c(c(O)c1C2=O)C[C@@](O)(C(C)=O)C[C@@H]3OCCN.Cl | – | 1000 | 8.2 | – | 2000 | – | – | 112 | – |
| COc1cccc2c1C(=O)c1c(O)c3c(c(O)c1C2=O)C[C@@](O)(C(C)=O)C[C@@H]3OC(=O)CCN.Cl | – | 6000 | 1 | – | 8000 | – | – | 116 | 126 |
